{"source": "paper PMC12325899", "about": "(Scientific Reports, 2025)", "key": {"BCRP [1]": {"tested_on": "BCRP", "details": "cited from earlier work"}, "BCRP [2]": {"target": "T1, BCRP (Rattus norvegicus, UniProt Q80W57)", "T1 sequence (Q80W57 1-657)": "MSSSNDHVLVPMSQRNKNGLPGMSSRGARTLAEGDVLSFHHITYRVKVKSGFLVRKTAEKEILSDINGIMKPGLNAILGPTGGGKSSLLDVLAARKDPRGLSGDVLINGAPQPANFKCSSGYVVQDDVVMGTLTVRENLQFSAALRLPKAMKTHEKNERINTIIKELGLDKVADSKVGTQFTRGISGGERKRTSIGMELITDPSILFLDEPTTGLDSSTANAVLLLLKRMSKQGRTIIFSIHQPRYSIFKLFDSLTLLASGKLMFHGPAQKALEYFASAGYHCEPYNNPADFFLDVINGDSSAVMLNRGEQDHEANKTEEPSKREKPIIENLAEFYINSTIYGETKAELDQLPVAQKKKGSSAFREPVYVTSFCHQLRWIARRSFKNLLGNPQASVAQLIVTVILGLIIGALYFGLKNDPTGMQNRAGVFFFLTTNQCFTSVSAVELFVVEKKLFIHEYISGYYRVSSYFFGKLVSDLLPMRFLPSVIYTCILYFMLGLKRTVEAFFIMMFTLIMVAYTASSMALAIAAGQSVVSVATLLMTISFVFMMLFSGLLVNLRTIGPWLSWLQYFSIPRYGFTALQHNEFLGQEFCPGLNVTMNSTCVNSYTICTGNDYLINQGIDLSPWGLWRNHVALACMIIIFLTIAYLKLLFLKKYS", "assay": "In vivo pharmacokinetic interaction with the BCRP substrate sulfasalazine", "set-up": "species or system Sprague-Dawley (SD) rats", "details": "rats; for half-life: male, Sprague-Dawley, rat, plasma, po, 2 mg/kg, t1/2 of sulfasalazine; for increase of sulfasalazine AUClast versus sulfasalazine alone / increase of sulfasalazine Cmax versus sulfasalazine alone: flavonol 5 mg/kg co-administered with sulfasalazine 2 mg/kg oral", "in_short": "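Male SD rats (8 weeks, 250–270 g), acclimatized 1 week and fasted overnight with water, n = 5/group. Oral sulfasalazine 2 mg/kg alone or co-administered with test flavonol 5 mg/kg. Plasma was separated at 4 °C and sulfasalazine measured by LC-MS/MS after methanol precipitation with IS. Noncompartmental analysis: AUClast by trapezoidal rule, Cmax observed. Groups were compared with Student's t-test; mean ± SD.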"}, "BCRP [3]": {"tested_on": "BCRP", "details": "read-out: IC50 for BCRP inhibition; cited from earlier work"}, "BCRP [4]": {"tested_on": "BCRP", "details": "amentoflavone 30 mg/kg co-administered with mitoxantrone, rats; cited from earlier work"}, "BCRP [5]": {"target": "T2, BCRP (Homo sapiens, UniProt Q9UNQ0)", "T2 sequence (Q9UNQ0 1-655)": "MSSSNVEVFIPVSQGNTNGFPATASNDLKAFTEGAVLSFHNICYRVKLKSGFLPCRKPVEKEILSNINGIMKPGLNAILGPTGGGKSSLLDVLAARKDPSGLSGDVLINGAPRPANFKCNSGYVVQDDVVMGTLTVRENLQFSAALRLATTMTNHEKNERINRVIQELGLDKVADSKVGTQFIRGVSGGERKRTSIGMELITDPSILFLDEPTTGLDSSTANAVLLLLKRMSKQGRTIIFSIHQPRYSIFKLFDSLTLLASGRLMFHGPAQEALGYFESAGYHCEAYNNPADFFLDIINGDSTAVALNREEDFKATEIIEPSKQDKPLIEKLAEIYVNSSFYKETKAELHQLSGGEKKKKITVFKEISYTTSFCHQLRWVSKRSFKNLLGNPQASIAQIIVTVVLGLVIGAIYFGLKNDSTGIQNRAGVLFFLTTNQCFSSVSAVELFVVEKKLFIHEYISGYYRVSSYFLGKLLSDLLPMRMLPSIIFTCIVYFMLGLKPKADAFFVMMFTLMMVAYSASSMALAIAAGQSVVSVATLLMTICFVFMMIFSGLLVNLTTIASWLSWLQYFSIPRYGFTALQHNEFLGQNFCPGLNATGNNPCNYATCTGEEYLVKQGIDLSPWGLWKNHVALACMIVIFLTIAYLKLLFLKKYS", "assay": "BCRP inhibition, prazosin accumulation assay in MDCKII-BCRP cells", "details": "for IC50: IC50 on BCRP activity, prazosin 5 µM, 20 min, MDCKII-BCRP; for inhibition at 20 min, 2 µM: human, pH 7.4"}, "MDCKII-BCRP cells": {"tested_on": "MDCKII-BCRP cells", "assay": "Reversal of BCRP-mediated resistance to SN-38", "assay_type": "cell-based, canine", "details": "flavonol 5 µM; CC50 in MDCKII-BCRP comparable to mock cells"}, "[6]": {"assay": "Plasma pharmacokinetics of the flavonols after oral co-administration", "assay_type": "in vivo, Sprague-Dawley (SD) rats", "details": "male, Sprague-Dawley, rat, 5 mg/kg", "in_short": "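Fasted male SD rats (8 weeks, 250–270 g; n = 5) were dosed orally with test flavonol 5 mg/kg together with sulfasalazine 2 mg/kg. Flavonol in plasma was quantified by LC-MS/MS: methanol/IS protein precipitation, C18 gradient of ammonium formate and formic acid–acetonitrile. Noncompartmental parameters: AUClast by trapezoidal rule, AUCinf by extrapolation, Cmax/Tmax observed, t1/2 from terminal slope; mean ± SD.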"}, "BCRP [7]": {"tested_on": "BCRP", "details": "cited from earlier work", "remark": "listed apart in the source"}}}
{"smiles": "COc1cc(Nc2ncc(F)c(Nc3ccc4c(n3)N(COP(=O)(O)O)C(=O)C(C)(C)O4)n2)cc(OC)c1OC", "note": "[Fostamatinib]", "values": [{"measurement": "increase of the plasma concentration of rosuvastatin", "setting": "BCRP [1]", "value": "approximately two-fold"}]}
{"smiles": "O=C(O)c1cc(/N=N/c2ccc(S(=O)(=O)Nc3ccccn3)cc2)ccc1O", "note": "[Sulfasalazine, sulfasalazine, reference compound]", "values": [{"measurement": "half-life", "setting": "BCRP [2]; sulfasalazine 2 mg/kg oral + 3,4’-dimethoxyflavone 5 mg/kg", "value": "1.76 ± 0.29", "unit": "h"}, {"measurement": "half-life", "setting": "BCRP [2]; sulfasalazine 2 mg/kg oral + 3,6,3’,4’-tetramethoxyflavone 5 mg/kg", "value": "2.34 ± 1.23", "unit": "h"}]}
{"smiles": "O=c1cc(-c2ccc(O)c(-c3c(O)cc(O)c4c(=O)cc(-c5ccc(O)cc5)oc34)c2)oc2cc(O)cc(O)c12", "note": "[amentoflavone]", "values": [{"measurement": "IC50", "setting": "BCRP [3]", "value": "~4", "unit": "µM"}, {"measurement": "increase of the AUC of mitoxantrone", "setting": "BCRP [4]", "value": 1.23, "unit": "fold"}]}
{"smiles": "O=c1c(O)c(-c2cccc(O)c2)oc2cc(O)ccc12", "note": "[compound 8, 3,7,3’-Trihydroxyflavone]", "values": [{"measurement": "IC50", "setting": "BCRP [5]", "value": "< 5", "unit": "µM"}, {"measurement": "reversal of BCRP-mediated resistance to SN-38", "setting": "MDCKII-BCRP cells", "value": "almost completely reversed BCRP-mediated resistance to SN-38"}]}
{"smiles": "O=c1c(O)c(-c2ccc(O)cc2O)oc2cc(O)cc(O)c12", "note": "[compound 31, 3,5,7,2’,4’-Pentahydroxyflavone]", "values": [{"measurement": "IC50", "setting": "BCRP [5]", "value": "> 10", "unit": "µM"}]}
{"smiles": "Cc1c(O)cc(O)c2c(=O)c(O)c(-c3ccc(O)c(O)c3)oc12", "note": "[compound 32, 3,5,7,3’,4’-Pentahydroxy-8-methylflavone]", "values": [{"measurement": "IC50", "setting": "BCRP [5]", "value": "< 5", "unit": "µM"}]}
{"smiles": "COc1ccc2oc(-c3cccc(OC)c3OC)c(OC)c(=O)c2c1", "note": "[compound 47, 3,6,2’,3’-Tetramethoxyflavone]", "values": [{"measurement": "IC50", "setting": "BCRP [5]", "value": "> 10", "unit": "µM"}]}
{"smiles": "COc1ccc(-c2oc3cc(O)cc(O)c3c(=O)c2OC)cc1O", "note": "[compound 48, 5,7,3’-Trihydroxy-3,4’-dimethoxyflavone]", "values": [{"measurement": "IC50", "setting": "BCRP [5]", "value": "< 5", "unit": "µM"}]}
{"smiles": "COc1cc(O)c2c(=O)c(OC)c(-c3ccc(OC)c(OC)c3)oc2c1", "note": "[compound 50, 5-Hydroxy-3,7,3’,4’-tetramethoxyflavone]", "values": [{"measurement": "IC50", "setting": "BCRP [5]", "value": "< 5", "unit": "µM"}, {"measurement": "reversal of BCRP-mediated resistance to SN-38", "setting": "MDCKII-BCRP cells", "value": "almost completely reversed BCRP-mediated resistance to SN-38"}]}
{"smiles": "COc1ccc(-c2oc3cc(OC)c(O)c(OC)c3c(=O)c2OC)cc1O", "note": "[compound 52, 6,3’-Dihydroxy-3,5,7,4’-tetramethoxyflavone]", "values": [{"measurement": "IC50", "setting": "BCRP [5]", "value": "< 5", "unit": "µM"}]}
{"smiles": "COc1ccc(-c2oc3cc(OC)c(OC)c(OC)c3c(=O)c2OC)cc1", "note": "[compound 53, 3,5,6,7,4’-Pentamethoxyflavone]", "values": [{"measurement": "IC50", "setting": "BCRP [5]", "value": "< 5", "unit": "µM"}]}
{"smiles": "O=c1c(O)c(-c2ccccc2)oc2cc(O)ccc12", "note": "[compound no. 7, 3,7-Dihydroxyflavone]", "values": [{"measurement": "IC50", "setting": "BCRP [5]", "value": "< 5", "unit": "µM"}]}
{"smiles": "O=c1c(O)c(-c2ccc(O)c(O)c2)oc2cc(O)cc(O)c12", "note": "[compound no. 27, 3,5,7,3’,4’-Pentahydroxyflavone]", "values": [{"measurement": "IC50", "setting": "BCRP [5]", "value": "< 5", "unit": "µM"}, {"measurement": "inhibition at 20 min, 2 µM", "setting": "BCRP [5]", "value": 45.9, "unit": "%"}]}
{"smiles": "COc1cc(-c2oc3cc(O)cc(O)c3c(=O)c2O)ccc1O", "note": "[compound no. 29, 3,5,7,4’-Tetrahydroxy-3’-methoxyflavone]", "values": [{"measurement": "inhibition at 20 min, 2 µM", "setting": "BCRP [5]", "value": 45.5, "unit": "%"}]}
{"smiles": "COc1ccc(-c2oc3ccccc3c(=O)c2OC)cc1", "note": "[compound no. 37, 3,4’-Dimethoxyflavone]", "values": [{"measurement": "increase of sulfasalazine AUClast versus sulfasalazine alone", "setting": "BCRP [2]", "value": 1.79, "unit": "fold"}, {"measurement": "increase of sulfasalazine Cmax versus sulfasalazine alone", "setting": "BCRP [2]", "value": "approximately 1.83 fold"}, {"measurement": "AUC(0-t)", "setting": "[6]", "value": "0.0124 ± 0.005", "unit": "µg·h/mL"}, {"measurement": "Cmax", "setting": "[6]", "value": "0.0135 ± 0.0088", "unit": "µg/mL"}, {"measurement": "half-life", "setting": "[6]", "value": "0.54 ± 0.15", "unit": "h"}]}
{"smiles": "COc1ccc2c(=O)c(OC)c(-c3ccc(O)c(OC)c3)oc2c1", "note": "[compound no. 43, 4’-Hydroxy-3,7,3’-trimethoxyflavone]", "values": [{"measurement": "IC50", "setting": "BCRP [5]", "value": "< 5", "unit": "µM"}, {"measurement": "inhibition at 20 min, 2 µM", "setting": "BCRP [5]", "value": 45.2, "unit": "%"}, {"measurement": "reversal of BCRP-mediated resistance to SN-38", "setting": "MDCKII-BCRP cells", "value": "almost completely reversed BCRP-mediated resistance to SN-38"}]}
{"smiles": "COc1ccc2oc(-c3ccc(OC)c(OC)c3)c(OC)c(=O)c2c1", "note": "[compound no. 46, 3,6,3’,4’-Tetramethoxyflavone]", "values": [{"measurement": "increase of sulfasalazine AUClast versus sulfasalazine alone", "setting": "BCRP [2]", "value": 1.74, "unit": "fold"}, {"measurement": "increase of sulfasalazine Cmax versus sulfasalazine alone", "setting": "BCRP [2]", "value": 2.02, "unit": "fold"}, {"measurement": "IC50", "setting": "BCRP [5]", "value": "< 5", "unit": "µM"}, {"measurement": "inhibition at 20 min, 2 µM", "setting": "BCRP [5]", "value": 49.9, "unit": "%"}, {"measurement": "reversal of BCRP-mediated resistance to SN-38", "setting": "MDCKII-BCRP cells", "value": "almost completely reversed BCRP-mediated resistance to SN-38"}, {"measurement": "AUC(0-t)", "setting": "[6]", "value": "0.0223 ± 0.0016", "unit": "µg·h/mL"}, {"measurement": "Cmax", "setting": "[6]", "value": "0.0133 ± 0.0006", "unit": "µg/mL"}, {"measurement": "half-life", "setting": "[6]", "value": "2.24 ± 0.17", "unit": "h"}]}
{"smiles": "COc1ccc(-c2oc3cc(OC)c(OC)c(OC)c3c(=O)c2OC)cc1OC", "note": "[compound no. 54, 3,5,6,7,3’,4’-Hexamethoxyflavone]", "values": [{"measurement": "IC50", "setting": "BCRP [5]", "value": "< 5", "unit": "µM"}, {"measurement": "inhibition at 20 min, 2 µM", "setting": "BCRP [5]", "value": 52, "unit": "%"}]}
{"smiles": "O=c1[nH]c(=O)c2c[nH]nc2[nH]1", "note": "[oxypurinol]", "values": [{"measurement": "prolongation of half-life", "setting": "BCRP [7]; individuals homozygous for the p.Q141K variant", "value": 1.8, "unit": "fold"}]}
{"smiles": "CC(C)c1nc(N(C)S(C)(=O)=O)nc(-c2ccc(F)cc2)c1/C=C/[C@@H](O)C[C@@H](O)CC(=O)O", "note": "[rosuvastatin, reference compound]", "values": [{"measurement": "increase in maximum plasma concentration", "setting": "BCRP [7]; 421CA or 421AA genotypes versus 421CC wild-type homozygous genotype", "value": 1.9, "unit": "fold"}]}
